Results published in ChEMBL document CHEMBL1255465, “Persistence of uropathogenic Escherichia coli in the face of multiple antibiotics” (Antimicrob Agents Chemother, 2010).
Active and inactive are the calls of the source. No cut-off for these calls is given here.

Assays:
Escherichia coli [1] = assay: Antibacterial activity against uropathogenic Escherichia coli UTI89 infected in human 5637 cells assessed as decrease in intracellular bacterial level at 1000 to 2000 ug/ml after 12 hrs by serial dilution method; type: functional, organism-based
Outline: (§1)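 Confluent 5637 monolayers in triplicate infected with UTI89 (24-h static LB culture, type 1 pili) at MOI ~15 and spun 600 × g for 5 min. After 2 h: gentamicin 100 μg/ml for 2 h, then 10 μg/ml for 14 h. Then 12 h with drug at two concentrations. Cells lysed in 0.4% Triton X-100 and plated on LB agar. Titers expressed relative to 800 μg/ml gentamicin. ≥3 independent assays.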

5637 [2] = assay: Cytotoxicity against human 5637 cells assessed as mild induction of cell death by trypan blue exclusion assay; type: cell-based
Outline: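 Integrity of 5637 cells after drug treatment assessed by 0.4% trypan blue exclusion, following a standard protocol.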

5637 [3] = assay: Cytotoxicity against human 5637 cells assessed as mild induction of cell death by LDH release assay; type: cell-based
Escherichia coli [4] = assay: Antibacterial activity against uropathogenic Escherichia coli UTI89 assessed as degradation of preexisting biofilm after 24 hrs by microscopy; type: functional, organism-based
Outline: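 UTI89 diluted 1:100 into M9 medium and grown statically 48 h at 37°C in microtiter wells. Nonadherent cells removed, fresh M9 ± drug added for 24 h, using the higher of two tested concentrations. Viable bacteria in biofilms visualized by Live/Dead BacLight staining and microscopy.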

Escherichia coli [5] = assay: Antibacterial activity against uropathogenic Escherichia coli UTI89 infected in human 5637 cells assessed as decrease in intracellular bacterial level at 1200 to 1600 ug/ml after 12 hrs by serial dilution method; type: functional, organism-based; outline: as §1
Escherichia coli [6] = assay: Antibacterial activity against uropathogenic Escherichia coli UTI89 assessed as inhibition of biofilm formation after 24 hrs by microtiterplate-based assay; type: functional, organism-based
Outline: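 Biofilms of UTI89 formed for 48 h at 37°C without shaking in M9 (1:100 inoculum, triplicate wells). Fresh M9 ± drug (higher of two tested concentrations) then added for 24 h. Biomass stained with 0.1% crystal violet, solubilized in DMSO, read at A562, and expressed relative to untreated controls. Three independent experiments.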

Escherichia coli [7] = assay: Antibacterial activity against uropathogenic Escherichia coli UTI89 isolated from urine samples of infected CBA/J mouse after 24 hrs by disk diffusion assay; type: functional, organism-based
Outline: (§2)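 Urine collected by gentle bladder pressure 2 h after oral dosing of UTI89-infected CBA/J mice. 10 μl spotted on 7-mm filter discs, placed on fresh UTI89 lawns on LB agar. Clearance diameter measured after 24 h at 37°C. Urine drug level calculated from standard curves of discs holding known antibiotic concentrations.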

Escherichia coli [8] = conditions: UTI89, Urothelium, 2 mg/kg
Escherichia coli [9] = conditions: UTI89, Urothelium, 2 mg/kg; remark: listed apart in the source
Escherichia coli [10] = conditions: UTI89, 5637, 2 to 3 ug/ml
Escherichia coli [11] = conditions: UTI89, Urinary bladder, 2 mg/kg
Escherichia coli [12] = assay: Antibacterial activity against uropathogenic Escherichia coli UTI89 infected in human 5637 cells assessed as decrease in intracellular bacterial level at 1000 to 3000 ug/ml after 12 hrs by serial dilution method; type: functional, organism-based; outline: as §1
Escherichia coli [13] = assay: Antibacterial activity against uropathogenic Escherichia coli UTI89 infected in human 5637 cells assessed as decrease in intracellular bacterial level at 200 to 300 ug/ml after 12 hrs by serial dilution method; type: functional, organism-based; outline: as §1
Escherichia coli [14] = assay: Antibacterial activity against uropathogenic Escherichia coli UTI89 infected in human 5637 cells assessed as decrease in intracellular bacterial level at 800 to 1200 ug/ml after 12 hrs by serial dilution method; type: functional, organism-based
Outline: (§3)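 UTI89 was grown 24 h static in LB (type 1 pili) and added to confluent 5637 monolayers at MOI ~15, spun 600 × g for 5 min. After 2 h at 37°C: gentamicin 100 μg/ml for 2 h, then 10 μg/ml for 14 h. Next, 12 h with antibiotic at two concentrations. Lysis in 0.4% Triton X-100, serial-dilution plating; titers relative to 800 μg/ml gentamicin. ≥3 independent assays in triplicate, mean ± SEM.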

Escherichia coli [15] = assay: Antibacterial activity against uropathogenic Escherichia coli UTI89 infected in human 5637 cells assessed as decrease in intracellular bacterial level at 300 to 500 ug/ml after 12 hrs by serial dilution method; type: functional, organism-based; outline: as §3
Escherichia coli [16] = assay: Antibacterial activity against uropathogenic Escherichia coli UTI89 infected in human 5637 cells assessed as decrease in intracellular bacterial level at 400 to 700 ug/ml after 12 hrs by serial dilution method; type: functional, organism-based; outline: as §1
Escherichia coli [17] = assay: Antibacterial activity against uropathogenic Escherichia coli UTI89 infected in human 5637 cells assessed as decrease in intracellular bacterial level at 600 to 1000 ug/ml after 12 hrs by serial dilution method; type: functional, organism-based; outline: as §1
[18] = Drug level in Escherichia coli UTI89-infected CBA/J mouse urine at 700 ug/kg, po after 2 hrs; type: ADME, organism-based; conditions: in vivo, 0.7 mg/kg; outline: as §2
Escherichia coli [19] = assay: Antibacterial activity against uropathogenic Escherichia coli UTI89 infected in CBA/J mouse assessed as decrease in bacterial invasion into layers of urothelium at 700 ug/kg, po administered on day 3 postinfection daily for 3 days measured on day 9 post-inoculation; type: functional, organism-based
Escherichia coli [20] = assay: Antibacterial activity against uropathogenic Escherichia coli UTI89 infected in CBA/J mouse assessed as decrease in bacterial invasion into layers of urothelium at 700 ug/kg, po administered on day 3 postinfection daily for 3 days measured on day 9 post-inoculation in presence of Triton X-100; type: functional, organism-based
Escherichia coli [21] = assay: Antibacterial activity against pGEN-GFP carrying uropathogenic Escherichia coli UTI89 isolated from bladder samples of infected CBA/J mouse assessed as decrease in growth of intracellular bacterial community at 12 ug/ml treated 6 hrs postinfection measured after 18 hrs; type: functional, organism-based
Outline: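 Bladders from female CBA/J mice taken 6 h after transurethral inoculation with GFP(LVA)-plasmid UTI89, then halved, splayed and pinned lumen-up under Ringer solution (pH 7.4). Drug combination added at 12 and 700 μg/ml. GFP-positive IBCs counted by fluorescence stereomicroscopy at set times up to 18 h. n = 8 mice per group; Mann-Whitney U test.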

Escherichia coli [22] = assay: Antibacterial activity against uropathogenic Escherichia coli UTI89 infected in human 5637 cells assessed as decrease in intracellular bacterial level at 12 to 100 ug/ml after 12 hrs by serial dilution method; type: functional, organism-based; outline: as §1
Escherichia coli [23] = assay: Antibacterial activity against uropathogenic Escherichia coli UTI89 infected in CBA/J mouse assessed as decrease in bacterial load in bladder at 700 ug/kg, po administered on day 3 postinfection daily for 3 days measured on day 9 post-inoculation; type: functional, organism-based; conditions: Urinary bladder
Outline: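 Female CBA/J mice, 7–8 weeks old, inoculated transurethrally with ~10^7 CFU UTI89 (24-h static LB culture) in 50 μl PBS. From day 3, one oral gavage daily for 3 days, 50 μl; controls given water. On day 9, bladders homogenized in PBS with 0.025% Triton X-100 and plated on LB agar for CFU. 11 mice from two experiments; Mann-Whitney U test.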

Escherichia coli [24] = assay: Antibacterial activity against uropathogenic Escherichia coli UTI89 infected in human 5637 cells assessed as decrease in intracellular bacterial level at 250 to 300 ug/ml after 12 hrs by serial dilution method; type: functional, organism-based; outline: as §1
[25] = Drug level in Escherichia coli UTI89-infected CBA/J mouse urine at 200 ug/kg, sc after 2 hrs; type: ADME, organism-based; conditions: in vivo, 0.2 mg/kg
Outline: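 Urine was collected 2 h after dosing by gentle bladder pressure. 10-μl aliquots went onto 7-mm sterile filter discs laid on fresh UTI89 lawns on LB agar. Clearance diameters were read after 24 h at 37°C, and levels were calculated from standard curves of discs with known antibiotic concentrations.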

Escherichia coli [26] = assay: Antibacterial activity against uropathogenic Escherichia coli UTI89 infected in CBA/J mouse assessed as decrease in bacterial invasion into layers of urothelium at 200 ug/kg, sc administered on day 3 postinfection daily for 3 days measured on day 9 post-inoculation; type: functional, organism-based
Escherichia coli [27] = assay: Antibacterial activity against uropathogenic Escherichia coli UTI89 infected in CBA/J mouse assessed as decrease in bacterial invasion into layers of urothelium at 200 ug/kg, sc administered on day 3 postinfection daily for 3 days measured on day 9 post-inoculation in presence of Triton X-100; type: functional, organism-based
Escherichia coli [28] = assay: Antibacterial activity against uropathogenic Escherichia coli UTI89 infected in human 5637 cells assessed as decrease in intracellular bacterial level at 400 to 800 ug/ml after 12 hrs by serial dilution method; type: functional, organism-based; outline: as §3
Escherichia coli [29] = assay: Antibacterial activity against uropathogenic Escherichia coli UTI89 infected in CBA/J mouse assessed as decrease in bacterial load in bladder at 200 ug/kg, sc administered on day 3 postinfection daily for 3 days measured on day 9 post-inoculation; type: functional, organism-based; conditions: Urinary bladder

## NCC[C@H](O)C(=O)N[C@@H]1C[C@H](N)[C@@H](O[C@H]2O[C@H](CN)[C@@H](O)[C@H](O)[C@H]2O)[C@H](O)[C@H]1O[C@H]1O[C@H](CO)[C@@H](O)[C@H](N)[C@H]1O [AMIKACIN]
Escherichia coli [1]
  inhibition: Active
5637 [2]
  Activity: Toxic
5637 [3]
  Activity: Toxic
Escherichia coli [4]
  Activity: Active

## CC1=C(C(=O)O)N2C(=O)[C@@H](NC(=O)[C@H](N)c3ccc(O)cc3)[C@H]2SC1 [CEFADROXIL]
Escherichia coli [5]
  inhibition: Active
5637 [2]
  Activity: Toxic
5637 [3]
  Activity: Toxic
Escherichia coli [6]
  Biofilm inhibition activity: Active
Escherichia coli [4]
  Activity: Active

## O=C(O)c1cn(C2CC2)c2cc(N3CCNCC3)c(F)cc2c1=O [CIPROFLOXACIN]
5637 [2]
  Activity: Toxic
5637 [3]
  Activity: Toxic
Escherichia coli [4]
  Activity: Active
Escherichia coli [7]
  Activity: Active
Escherichia coli [8]
  inhibition: inactive
Escherichia coli [9]
  inhibition: Active
Escherichia coli [10]
  inhibition: Active
Escherichia coli [11]
  inhibition: Active

## NC[C@H]1O[C@H](O[C@H]2[C@H](O)[C@@H](O[C@H]3O[C@H](CO)[C@@H](O)[C@H](N)[C@H]3O)[C@H](N)C[C@@H]2N)[C@H](O)[C@@H](O)[C@@H]1O [KANAMYCIN]
Escherichia coli [12]
  inhibition: Active
5637 [2]
  Activity: Toxic
5637 [3]
  Activity: Toxic
Escherichia coli [4]
  Activity: Active

## C[C@H]1COc2c(N3CCN(C)CC3)c(F)cc3c(=O)c(C(=O)O)cn1c23.C[C@H]1COc2c(N3CCN(C)CC3)c(F)cc3c(=O)c(C(=O)O)cn1c23.O [LEVOFLOXACIN]
Escherichia coli [13]
  inhibition: Active
5637 [2]
  Activity: Toxic
5637 [3]
  Activity: Toxic
Escherichia coli [4]
  Activity: Active

## CCOc1ccc2ccccc2c1C(=O)N[C@@H]1C(=O)N2[C@@H]1SC(C)(C)[C@@H]2C(=O)O [NAFCILLIN]
Escherichia coli [5]
  inhibition: Active
5637 [2]
  Activity: Toxic
5637 [3]
  Activity: Toxic
Escherichia coli [4]
  Activity: Active

## CCn1cc(C(=O)O)c(=O)c2ccc(C)nc21 [NALIDIXIC ACID]
Escherichia coli [14]
  inhibition: Active
5637 [2]
  Activity: Toxic
5637 [3]
  Activity: Toxic
Escherichia coli [4]
  Activity: Active

## O=C1CN(/N=C/c2ccc([N+](=O)[O-])o2)C(=O)N1 [NITROFURANTOIN]
Escherichia coli [15]
  inhibition: Active
5637 [2]
  Activity: Toxic
5637 [3]
  Activity: Toxic
Escherichia coli [4]
  Activity: Active

## CCn1cc(C(=O)O)c(=O)c2cc(F)c(N3CCNCC3)cc21 [NORFLOXACIN]
Escherichia coli [15]
  inhibition: Active
5637 [2]
  Activity: Toxic
5637 [3]
  Activity: Toxic
Escherichia coli [4]
  Activity: Active

## CC1COc2c(N3CCN(C)CC3)c(F)cc3c(=O)c(C(=O)O)cn1c23 (centres undefined) [OFLOXACIN]
Escherichia coli [16]
  inhibition: Active
5637 [2]
  Activity: Toxic
5637 [3]
  Activity: Toxic
Escherichia coli [4]
  Activity: Active

## CC1(C)S[C@@H]2[C@H](NC(=O)Cc3ccccc3)C(=O)N2[C@H]1C(=O)O [PENICILLIN G]
Escherichia coli [17]
  inhibition: Active
5637 [2]
  Activity: Toxic
5637 [3]
  Activity: Toxic
Escherichia coli [6]
  Biofilm inhibition activity: Active
Escherichia coli [4]
  Activity: Active

## C[C@@H]1CN(c2c(F)c(N)c3c(=O)c(C(=O)O)cn(C4CC4)c3c2F)C[C@H](C)N1 [SPARFLOXACIN]
[18]
  Drug uptake: 0.3 µg/mL
Escherichia coli [19]
  inhibition: inactive
Escherichia coli [20]
  inhibition: Active
Escherichia coli [21]
  inhibition: Active
Escherichia coli [22]
  inhibition: Active
5637 [2]
  Activity: Toxic
5637 [3]
  Activity: Toxic
Escherichia coli [6]
  Biofilm inhibition activity: Active
Escherichia coli [4]
  Activity: Active
Escherichia coli [23]
  inhibition: Active
Escherichia coli [7]
  Activity: Active

## CN(C)[C@@H]1C(O)=C(C(N)=O)C(=O)[C@@]2(O)C(O)=C3C(=O)c4c(O)cccc4[C@@](C)(O)[C@H]3C[C@@H]12 [TETRACYCLINE]
Escherichia coli [24]
  inhibition: Active
5637 [2]
  Activity: Toxic
5637 [3]
  Activity: Toxic
Escherichia coli [4]
  Activity: Active

## GENTAMICIN [listing 1 of 2 here]
[25]
  Drug uptake: 2 mg/mL
5637 [2]
  Activity: Toxic
5637 [3]
  Activity: Toxic

## GENTAMICIN [listing 2 of 2 here]
Escherichia coli [26]
  inhibition: inactive
Escherichia coli [27]
  inhibition: Active
Escherichia coli [28]
  inhibition: Active
Escherichia coli [4]
  Activity: Active
Escherichia coli [29]
  inhibition: inactive
Escherichia coli [7]
  Activity: Active
